Assay results from different studies.
Protocols differ between the studies behind these lines.
Mode: inhibitor
CDK5 with p25: Cyclin-dependent kinase 5, with p25 (CDK5, Homo sapiens, UniProt Q00535)
CDK5: Cyclin-dependent kinase 5 (CDK5, Homo sapiens, UniProt Q00535)
CDK5 with p35: Cyclin-dependent kinase 5, with p35 (CDK5, Homo sapiens, UniProt Q00535)

Structure (SMILES) | target | assay | test system | conditions | inhibition [%]
CC[C@H](C)[C@H](NC(=O)[C@H](CCC(N)=O)NC(=O)[C@H](CC(C)C)NC(=O)[C@H](CCSC)NC(=O)[C@H](CCCCN)NC(=O)[C@H](CO)NC(=O)[C@H](CO)NC(=O)[C@H](CCSC)NC(=O)[C@H](CC(C)C)NC(=O)[C@H](CC(N)=O)NC(=O)[C@@H](NC(=O)[C@@H](NC(=O)[C@H](CO)NC(=O)[C@H](CC(C)C)NC(=O)[C@H](CS)NC(=O)[C@H](CCCNC(=N)N)NC(=O)[C@H](CC(=O)O)NC(=O)[C@H](Cc1c[nH]c2ccccc12)NC(=O)[C@H](Cc1ccccc1)NC(=O)[C@H](C)NC(=O)[C@H](CCC(=O)O)NC(=O)[C@@H](N)CCCCN)C(C)C)[C@@H](C)CC)C(=O)N[C@@H](CC(N)=O)C(=O)N[C@@H](C)C(=O)O | CDK5 with p25 | enzyme activity, radiometric | – | 1 µM | 0
COc1cc(-c2cc(-c3ccc(N4CCNCC4)cc3)cnc2C)cc(OC)c1OC | CDK5 | enzyme activity | – | 0.1 µM | 2
Cc1ccc(-n2nc(C(C)(C)C)cc2NC(=O)Nc2ccc(OCCN3CCOCC3)c3ccccc23)cc1 | CDK5 with p35 | enzyme activity | – | 10 µM | -26
CNc1cc(Oc2cc(C(=O)Nc3cc(N4CCN(C)CC4)cc(C(F)(F)F)c3)ccc2C)ncn1 | CDK5 | target engagement in cells, chemoproteomics | Huh-7 | 1 µM | -37.2
COc1cc2ncnc(Nc3ccc(Oc4ccccc4)cc3C)c2cc1OC | CDK5 with p35 | enzyme activity | – | 1 µM | 7
CN1CC(Oc2cnc(C#N)cc2-c2ccn3nc(NC(=O)C4CC4)cc3c2)C1 | CDK5 with p35 | enzyme activity | – | 1 µM | 12
Nc1nc(Nc2ccc(S(N)(=O)=O)cc2)sc1C(=O)c1ccccc1[N+](=O)[O-] | CDK5 | enzyme activity | – | 0.1 µM | 95 to 96
CN(C)C1CCN(CC#Cc2nn(C3CCCC3)c3nc(NCc4ccccc4)ncc23)C1 (centres unmarked) | CDK5 with p25 | enzyme activity, FRET | – | 1 µM | 3
